Reference: ChEMBL document CHEMBL3243962, “Antileukemic activity of derivatives of 1,2-dimethyl-3,4-bis(hydroxymethyl)-5-phenylpyrrole bis(N-methylcarbamate)” (J Med Chem, 1979)
The source made the active and inactive calls.

What was measured:
Mus musculus [1] = assay: Toxicity in mouse P388 cells allografted CD2F1 mouse assessed as body weight loss at 40 mg/kg, ip of total 9 doses starting 24 hrs post tumor inoculation measured on day 5 of inoculation relative to control; assay type: organism-based; design: dose 40 mg/kg, route intraperitoneal; details: in vivo
Method in brief: (§1)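 Male CD2F1 mice inoculated ip with 6×10^6 P388 leukemia cells. Compounds given ip as distilled water–Tween 80 suspension, nine daily doses starting 24 h after inoculation; six mice per dose group. Treated-minus-control body-weight change (T − C) and toxicity-day survivors recorded on day 5 (4 days after first dose).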

Mus musculus [2] = assay: Toxicity in mouse P388 cells allografted CD2F1 mouse assessed as body weight loss at 20 mg/kg, ip of total 9 doses starting 24 hrs post tumor inoculation measured on day 5 of inoculation relative to control; assay type: organism-based; design: dose 20 mg/kg, route intraperitoneal; details: in vivo; method in brief: as §1
Mus musculus [3] = assay: Toxicity in mouse P388 cells allografted CD2F1 mouse assessed as body weight loss at 10 mg/kg, ip of total 9 doses starting 24 hrs post tumor inoculation measured on day 5 of inoculation relative to control; assay type: organism-based; design: dose 10 mg/kg, route intraperitoneal; details: in vivo; method in brief: as §1
Mus musculus [4] = assay: Toxicity in mouse P388 cells allografted CD2F1 mouse assessed as body weight loss at 5 mg/kg, ip of total 9 doses starting 24 hrs post tumor inoculation measured on day 5 of inoculation relative to control; assay type: organism-based; design: dose 5 mg/kg, route intraperitoneal; details: in vivo; method in brief: as §1
Mus musculus [5] = assay: Toxicity in mouse P388 cells allografted CD2F1 mouse assessed as mouse survival at 20 mg/kg, ip of total 9 doses starting 24 hrs post tumor inoculation measured on day 5 of inoculation relative to control; assay type: organism-based; design: dose 20 mg/kg, route intraperitoneal; details: in vivo
Method in brief: (§2)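 Male CD2F1 mice bearing ip P388 leukemia (6×10^6 cells) were dosed ip with nine daily doses in distilled water–Tween 80 suspension, starting 24 h after inoculation. Survivors per group of 6 were counted on day 5, i.e. 4 days after the first dose. Body-weight change of treated minus control mice was also recorded.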

Mus musculus [6] = assay: Toxicity in mouse P388 cells allografted CD2F1 mouse assessed as mouse survival at 10 mg/kg, ip of total 9 doses starting 24 hrs post tumor inoculation measured on day 5 of inoculation relative to control; assay type: organism-based; design: dose 10 mg/kg, route intraperitoneal; details: in vivo; method in brief: as §2
Mus musculus [7] = assay: Toxicity in mouse P388 cells allografted CD2F1 mouse assessed as mouse survival at 5 mg/kg, ip of total 9 doses starting 24 hrs post tumor inoculation measured on day 5 of inoculation relative to control; assay type: organism-based; design: dose 5 mg/kg, route intraperitoneal; details: in vivo; method in brief: as §2
P388 [8] = assay: Antitumor activity against mouse P388 cells allografted in CD2F1 mouse assessed as increase in mouse survival at 40 mg/kg, ip of total 9 doses starting 24 hrs post tumor inoculation measured on day 5 of inoculation relative to control; assay type: functional; details: route intraperitoneal
Method in brief: (§3)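 Male CD2F1 mice inoculated ip with 6×10^6 P388 leukemia cells. Dosing was ip as a suspension in distilled water–Tween 80, nine daily doses starting 24 h after inoculation. Activity was read as median survival time of treated vs control mice (% T/C); % T/C ≥ 120 was considered significant. Groups were 6 mice.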

P388 [9] = assay: Antitumor activity against mouse P388 cells allografted in CD2F1 mouse assessed as increase in mouse survival at 20 mg/kg, ip of total 9 doses starting 24 hrs post tumor inoculation measured on day 5 of inoculation relative to control; assay type: functional; details: route intraperitoneal; method in brief: as §3
P388 [10] = assay: Antitumor activity against mouse P388 cells allografted in CD2F1 mouse assessed as increase in mouse survival at 10 mg/kg, ip of total 9 doses starting 24 hrs post tumor inoculation measured on day 5 of inoculation relative to control; assay type: functional; details: route intraperitoneal; method in brief: as §3
P388 [11] = assay: Antitumor activity against mouse P388 cells allografted in CD2F1 mouse assessed as increase in mouse survival at 5 mg/kg, ip of total 9 doses starting 24 hrs post tumor inoculation measured on day 5 of inoculation relative to control; assay type: functional; details: route intraperitoneal; method in brief: as §3
[12] = system: Staphylococcus epidermidis; assay: Antimicrobial activity against Staphylococcus epidermidis ATCC 12228 at 1 mg after 24 hrs by disk sensitivity assay; assay type: functional, organism-based
Method in brief: (§4)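 Bacteria grown 24 h in trypticase soy broth; 1 mL used to seed a lawn on trypticase soy agar. Sterile 6 mm paper disks carrying 1 mg test compound placed on agar, incubated 24 h at 37 °C, then zone of inhibition around each disk measured.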

Mus musculus [13] = assay: Toxicity in mouse P388 cells allografted CD2F1 mouse assessed as body weight loss at 100 mg/kg, ip of total 9 doses starting 24 hrs post tumor inoculation measured on day 5 of inoculation relative to control; assay type: organism-based; design: dose 100 mg/kg, route intraperitoneal; details: in vivo; method in brief: as §1
Mus musculus [14] = assay: Toxicity in mouse P388 cells allografted CD2F1 mouse assessed as body weight loss at 50 mg/kg, ip of total 9 doses starting 24 hrs post tumor inoculation measured on day 5 of inoculation relative to control; assay type: organism-based; design: dose 50 mg/kg, route intraperitoneal; details: in vivo; method in brief: as §1
Mus musculus [15] = assay: Toxicity in mouse P388 cells allografted CD2F1 mouse assessed as body weight loss at 25 mg/kg, ip of total 9 doses starting 24 hrs post tumor inoculation measured on day 5 of inoculation relative to control; assay type: organism-based; design: dose 25 mg/kg, route intraperitoneal; details: in vivo; method in brief: as §1
Mus musculus [16] = assay: Toxicity in mouse P388 cells allografted CD2F1 mouse assessed as body weight loss at 12.5 mg/kg, ip of total 9 doses starting 24 hrs post tumor inoculation measured on day 5 of inoculation relative to control; assay type: organism-based; design: dose 12.5 mg/kg, route intraperitoneal; details: in vivo; method in brief: as §1
Mus musculus [17] = assay: Toxicity in mouse P388 cells allografted CD2F1 mouse assessed as body weight loss at 6.25 mg/kg, ip of total 9 doses starting 24 hrs post tumor inoculation measured on day 5 of inoculation relative to control; assay type: organism-based; design: dose 6.25 mg/kg, route intraperitoneal; details: in vivo; method in brief: as §1
Mus musculus [18] = assay: Toxicity in mouse P388 cells allografted CD2F1 mouse assessed as mouse survival at 50 mg/kg, ip of total 9 doses starting 24 hrs post tumor inoculation measured on day 5 of inoculation relative to control; assay type: organism-based; design: dose 50 mg/kg, route intraperitoneal; details: in vivo; method in brief: as §2
Mus musculus [19] = assay: Toxicity in mouse P388 cells allografted CD2F1 mouse assessed as mouse survival at 25 mg/kg, ip of total 9 doses starting 24 hrs post tumor inoculation measured on day 5 of inoculation relative to control; assay type: organism-based; design: dose 25 mg/kg, route intraperitoneal; details: in vivo; method in brief: as §2
Mus musculus [20] = assay: Toxicity in mouse P388 cells allografted CD2F1 mouse assessed as mouse survival at 12.5 mg/kg, ip of total 9 doses starting 24 hrs post tumor inoculation measured on day 5 of inoculation relative to control; assay type: organism-based; design: dose 12.5 mg/kg, route intraperitoneal; details: in vivo; method in brief: as §2
Mus musculus [21] = assay: Toxicity in mouse P388 cells allografted CD2F1 mouse assessed as mouse survival at 6.25 mg/kg, ip of total 9 doses starting 24 hrs post tumor inoculation measured on day 5 of inoculation relative to control; assay type: organism-based; design: dose 6.25 mg/kg, route intraperitoneal; details: in vivo; method in brief: as §2
Staphylococcus aureus = assay: Antimicrobial activity against Staphylococcus aureus ATCC 25923 at 1 mg after 24 hrs by disk sensitivity assay; assay type: functional, organism-based; method in brief: as §4
P388 [22] = assay: Antitumor activity against mouse P388 cells allografted in CD2F1 mouse assessed as increase in mouse survival at 100 mg/kg, ip of total 9 doses starting 24 hrs post tumor inoculation measured on day 5 of inoculation relative to control; assay type: functional; details: route intraperitoneal; method in brief: as §3
P388 [23] = assay: Antitumor activity against mouse P388 cells allografted in CD2F1 mouse assessed as increase in mouse survival at 50 mg/kg, ip of total 9 doses starting 24 hrs post tumor inoculation measured on day 5 of inoculation relative to control; assay type: functional; details: route intraperitoneal; method in brief: as §3
P388 [24] = assay: Antitumor activity against mouse P388 cells allografted in CD2F1 mouse assessed as increase in mouse survival at 25 mg/kg, ip of total 9 doses starting 24 hrs post tumor inoculation measured on day 5 of inoculation relative to control; assay type: functional; details: route intraperitoneal; method in brief: as §3
P388 [25] = assay: Antitumor activity against mouse P388 cells allografted in CD2F1 mouse assessed as increase in mouse survival at 12.5 mg/kg, ip of total 9 doses starting 24 hrs post tumor inoculation measured on day 5 of inoculation relative to control; assay type: functional; details: route intraperitoneal; method in brief: as §3
P388 [26] = assay: Antitumor activity against mouse P388 cells allografted in CD2F1 mouse assessed as increase in mouse survival at 6.25 mg/kg, ip of total 9 doses starting 24 hrs post tumor inoculation measured on day 5 of inoculation relative to control; assay type: functional; details: route intraperitoneal; method in brief: as §3
Mus musculus [27] = assay: Toxicity in mouse P388 cells allografted CD2F1 mouse assessed as mouse survival at 100 mg/kg, ip of total 9 doses starting 24 hrs post tumor inoculation measured on day 5 of inoculation relative to control; assay type: organism-based; design: dose 100 mg/kg, route intraperitoneal; details: in vivo; method in brief: as §2
Salmonella typhimurium = assay: Antimicrobial activity against Salmonella typhimurium ATCC 14028 at 1 mg after 24 hrs by disk sensitivity assay; assay type: functional, organism-based; details: Salmonella enterica subsp. enterica serovar Typhimurium; method in brief: as §4
Serratia marcescens = assay: Antimicrobial activity against Serratia marcescens ATCC 8100 at 1 mg after 24 hrs by disk sensitivity assay; assay type: functional, organism-based; method in brief: as §4
Escherichia coli = assay: Antimicrobial activity against Escherichia coli ATCC 25922 at 1 mg after 24 hrs by disk sensitivity assay; assay type: functional, organism-based; method in brief: as §4
Proteus vulgaris = assay: Antimicrobial activity against Proteus vulgaris ATCC 6380 at 1 mg after 24 hrs by disk sensitivity assay; assay type: functional, organism-based; method in brief: as §4
Enterobacter cloacae = assay: Antimicrobial activity against Enterobacter cloacae ATCC 23355 at 1 mg after 24 hrs by disk sensitivity assay; assay type: functional, organism-based; method in brief: as §4
Klebsiella pneumoniae = assay: Antimicrobial activity against Klebsiella pneumoniae ATCC 23357 at 1 mg after 24 hrs by disk sensitivity assay; assay type: functional, organism-based; method in brief: as §4

Row | SMILES | Activity [12] | Activity (Mus musculus [13]) | Activity (Mus musculus [14]) | Activity (Mus musculus [15]) | Activity (Mus musculus [16]) | Activity (Mus musculus [17]) | Activity (Mus musculus [18]) | Activity (Mus musculus [19]) | Activity (Mus musculus [20]) | Activity (Mus musculus [21]) | Activity (Staphylococcus aureus) | T/C (P388 [23]) | T/C (P388 [24]) | T/C (P388 [25]) | T/C (P388 [26]) | also measured
1 | CNC(=O)OCc1c(COC(=O)NC)c(-c2ccc(Br)cc2)n(C)c1C |  |  |  |  |  |  |  |  |  |  |  |  |  |  |  | Activity (Mus musculus [1]): 5 g; Activity (Mus musculus [2]): 2.8 g; Activity (Mus musculus [3]): 2.8 g; Activity (Mus musculus [4]): 1.8 g; Activity (Mus musculus [5]): Non-toxic; Activity (Mus musculus [6]): Non-toxic; Activity (Mus musculus [7]): Non-toxic; T/C (P388 [8]): <75%; T/C (P388 [9]): 155%; T/C (P388 [10]): 146%; T/C (P388 [11]): 144%
2 | CNC(=O)OCc1c(COC(=O)NC)c(-c2ccc(OC)cc2)n(C)c1C | Active | 5.5 g | 4.4 g | 3.4 g | 3.2 g | 2.4 g | Non-toxic | Non-toxic | Non-toxic | Non-toxic | Active | 152% | 145% | 138% | 135% | T/C (P388 [22]): <70%
3 | CNC(=O)OCc1c(COC(=O)NC)c(-c2ccc(F)cc2)n(C)c1C | Active | 1.8 g | 5.1 g | 3.9 g | 4.3 g | 2.4 g | Non-toxic | Non-toxic | Non-toxic | Non-toxic | Active | 132% | 150% | 130% | 134% | Activity (Mus musculus [27]): Toxic
4 | CNC(=O)OCc1c(COC(=O)NC)c(-c2ccc(Cl)cc2)n(C)c1C |  | 7.5 g | 5.7 g | 4.4 g | 3.2 g | 3.4 g | Non-toxic | Non-toxic | Non-toxic | Non-toxic |  | 165% | 153% | 155% | 155% | 
5 | CNC(=O)OCc1c(COC(=O)NC)c(-c2ccc(C(C)(C)C)cc2)n(C)c1C | inactive | 4.4 g | 5.1 g | 4 g | 3.8 g | 2 g |  | Non-toxic | Non-toxic | Non-toxic | inactive | 97% | 158% | 155% | 152% | Activity (Salmonella typhimurium): inactive; Activity (Serratia marcescens): inactive; Activity (Escherichia coli): inactive; Activity (Proteus vulgaris): inactive; Activity (Enterobacter cloacae): inactive; Activity (Klebsiella pneumoniae): inactive
